Measurements reported in ChEMBL document CHEMBL1150828, “Antimalarial, cytotoxic, and antifungal alkaloids from Duguetia hadrantha” (J Nat Prod, 2001).
In brackets after ≈: the same amount, converted by molar mass. Activity calls are given as the source filed them. The calls are words filed in the database; no cut-off is given here.

Columns and labels:
[1] = system: Plasmodium falciparum; assay: Antimalarial activity after 48 hrs against chloroquine-resistant Plasmodium falciparum W2 as LDH activity by Makler method; type: functional, organism-based; settings: W2, 48 h
Summary of the method: (§1)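 Parasite lactate dehydrogenase (pLDH) assay adapted from Makler, run in 96-well microplates on two P. falciparum clones, W-2 and D-6 (D-6 chloroquine-sensitive). Chloroquine and artemisinin were positive controls, with DMSO as the vehicle control.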

[2] = Selectivity index, ratio of IC50 of african green monkey (Cercopithecus aethiops) Vero cells to IC50 for chloroquine-resistant Plasmodium falciparum W2; type: toxicity, cell-based; settings: read-out: Ratio IC50
[3] = system: Plasmodium falciparum; assay: Antimalarial activity after 48 hrs against chloroquine-sensitive Plasmodium falciparum D6 as LDH activity by Makler method; type: functional, organism-based; settings: D6, 48 h; summary of the method: as §1
[4] = Selectivity index, ratio of IC50 of african green monkey (Cercopithecus aethiops) Vero cells to IC50 for chloroquine-sensitive Plasmodium falciparum D6; type: toxicity, cell-based; settings: read-out: Ratio IC50
[5] = system: Plasmodium falciparum; assay: Antimalarial activity against chloroquine-resistant Plasmodium falciparum W2; type: functional, organism-based
Summary of the method: (§2)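 In vitro antimalarial screen using the parasite lactate dehydrogenase (pLDH) assay, adapted from Makler et al. and run in 96-well microplates. Two P. falciparum clones were tested: W-2 (chloroquine-resistant) and D-6 (chloroquine-sensitive). Chloroquine and artemisinin served as positive controls and DMSO as the vehicle (negative) control. IC50 values were reported.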

[6] = system: Plasmodium falciparum; assay: Antimalarial activity against chloroquine-sensitive Plasmodium falciparum D6; type: functional, organism-based; summary of the method: as §2
[7] = system: SK-MEL; assay: Cytotoxicity against human SK-MEL cells after 2 to 7 days by neutral red assay; type: functional, cell-based
[8] = system: KB; assay: Cytotoxicity against human KB cells after 2 to 7 days by neutral red assay; type: functional, cell-based
[9] = system: BT-549; assay: Cytotoxicity against human BT549 cells after 2 to 7 days by neutral red assay; type: functional, cell-based; settings: Homo sapiens, BT-549; read-out: IC50
[10] = system: SK-OV-3; assay: Cytotoxicity against human SKOV3 cells after 2 to 7 days by neutral red assay; type: functional, cell-based
[11] = system: Candida albicans; assay: Antifungal activity against Candida albicans B311 after 48 hrs by modified well microplate assay; type: functional, organism-based; settings: B311, 48 h
Summary of the method: (§3)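 ATCC strains (C. albicans B311 #90028, C. neoformans #90113, S. aureus #6535, MRSA #33591) were tested in a modified 96-well microplate protocol. […] Amphotericin B and rifampin served as positive controls and DMSO as the negative control.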

[12] = system: Cryptococcus neoformans; assay: Antifungal activity against Cryptococcus neoformans ATCC 90113 after 48 hrs by modified well microplate assay; type: functional, organism-based; summary of the method: as §3
[13] = system: Staphylococcus aureus; assay: Antibacterial activity against Staphylococcus aureus ATCC 6535 after 48 hrs by modified well microplate assay; type: functional, organism-based; summary of the method: as §3
[14] = system: Staphylococcus aureus; assay: Antibacterial activity against methicillin-resistant Staphylococcus aureus ATCC 33591 after 48 hrs by modified well microplate assay; type: functional, organism-based; summary of the method: as §3
[15] = system: Candida albicans; assay: Antifungal activity against Candida albicans B311; type: functional
[16] = target: Intercellular adhesion molecule (ICAM-1), Integrin alpha-L/beta-2 (Homo sapiens) (UniProt P20701+P05362+P05107); assay: Inhibition of LFA1/ICAM1-mediated aggregation of TPA-stimulated human HL60 cells pretreated 10 mins before TPA challenge measured after 16 hrs of PMA addition by microscopy; type: cell-based; settings: HL-60
Summary of the method: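 HL-60 cells at 1 × 10^6 cells/mL preincubated 10 min with sample, then PMA 10 ng/mL added; plates kept in CO2 incubator and aggregation scored microscopically 16 h after PMA; MIC reported; cytochalasin B, anti-LFA-1 and anti-ICAM-1 antibodies as positive controls.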

[17] = Specific index, ratio of IC50 for human HL60 cells to MIC for LFA1/ICAM1 mediated aggregation in TPA-stimulated human HL60 cells; type: functional, HL-60
Summary of the method: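 Ratio of XTT IC50 in HL-60 cells (4 h XTT-PMS read after the aggregation assay) to the microscopic aggregation MIC of PMA (10 ng/mL)-stimulated HL-60 cells scored 16 h after PMA.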

[18] = target: Intercellular adhesion molecule (ICAM-1), Integrin alpha-L/beta-2 (Homo sapiens, UniProt P05107+P05362+P20701); assay: Inhibition of LFA1/ICAM1-mediated CFSE-labeled TPA-stimulated human HL60 cell adhesion to ICAM1 expressing human HeLa cells after 45 mins by fluorescence analysis; type: cell-based
Summary of the method: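 CFSE-labelled HL-60 cells plus sample added onto confluent ICAM-1-expressing HeLa monolayers with PMA 50 ng/mL; 45 min at 37 °C in CO2 incubator; nonadherent cells washed off, remainder lysed in 1% Triton X-100; fluorescence at ex 496/em 519 nm; anti-ICAM-1 antibody and cytochalasin B positive controls.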

[19] = Specific index, ratio of IC50 for human HL60 cells to IC50 for LFA1/ICAM1-mediated CFSE-labeled TPA-stimulated human HL60 cell adhesion to ICAM1 expressing human HeLa cells
Summary of the method: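 Index = HL-60 XTT IC50 / adhesion IC50. XTT: HL-60 at 1 × 10^6 cells/mL, sample 10 min, then PMA 10 ng/mL for 16 h; then XTT 1 mg/mL with 25 µM PMS for 4 h at 37 °C, A450 (ref 630). Adhesion: CFSE-labeled HL-60 on confluent HeLa monolayers, PMA 50 ng/mL, 45 min at 37 °C; nonadherent cells washed off, remainder lysed in 1% Triton X-100, fluorescence ex 496/em 519 nm.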

[20] = system: HL-60; assay: Cytotoxicity against human HL60 cells after 16 hrs by XTT/PMS assay; settings: HL-60, 16 h
[21] = Homo sapiens, KB, read-out: IC50
[22] = Cryptococcus neoformans, ATCC 90113, 48 h, read-out: IC50

Chain of Intercellular adhesion molecule (ICAM-1), Integrin alpha-L/beta-2 (P20701 whole entry): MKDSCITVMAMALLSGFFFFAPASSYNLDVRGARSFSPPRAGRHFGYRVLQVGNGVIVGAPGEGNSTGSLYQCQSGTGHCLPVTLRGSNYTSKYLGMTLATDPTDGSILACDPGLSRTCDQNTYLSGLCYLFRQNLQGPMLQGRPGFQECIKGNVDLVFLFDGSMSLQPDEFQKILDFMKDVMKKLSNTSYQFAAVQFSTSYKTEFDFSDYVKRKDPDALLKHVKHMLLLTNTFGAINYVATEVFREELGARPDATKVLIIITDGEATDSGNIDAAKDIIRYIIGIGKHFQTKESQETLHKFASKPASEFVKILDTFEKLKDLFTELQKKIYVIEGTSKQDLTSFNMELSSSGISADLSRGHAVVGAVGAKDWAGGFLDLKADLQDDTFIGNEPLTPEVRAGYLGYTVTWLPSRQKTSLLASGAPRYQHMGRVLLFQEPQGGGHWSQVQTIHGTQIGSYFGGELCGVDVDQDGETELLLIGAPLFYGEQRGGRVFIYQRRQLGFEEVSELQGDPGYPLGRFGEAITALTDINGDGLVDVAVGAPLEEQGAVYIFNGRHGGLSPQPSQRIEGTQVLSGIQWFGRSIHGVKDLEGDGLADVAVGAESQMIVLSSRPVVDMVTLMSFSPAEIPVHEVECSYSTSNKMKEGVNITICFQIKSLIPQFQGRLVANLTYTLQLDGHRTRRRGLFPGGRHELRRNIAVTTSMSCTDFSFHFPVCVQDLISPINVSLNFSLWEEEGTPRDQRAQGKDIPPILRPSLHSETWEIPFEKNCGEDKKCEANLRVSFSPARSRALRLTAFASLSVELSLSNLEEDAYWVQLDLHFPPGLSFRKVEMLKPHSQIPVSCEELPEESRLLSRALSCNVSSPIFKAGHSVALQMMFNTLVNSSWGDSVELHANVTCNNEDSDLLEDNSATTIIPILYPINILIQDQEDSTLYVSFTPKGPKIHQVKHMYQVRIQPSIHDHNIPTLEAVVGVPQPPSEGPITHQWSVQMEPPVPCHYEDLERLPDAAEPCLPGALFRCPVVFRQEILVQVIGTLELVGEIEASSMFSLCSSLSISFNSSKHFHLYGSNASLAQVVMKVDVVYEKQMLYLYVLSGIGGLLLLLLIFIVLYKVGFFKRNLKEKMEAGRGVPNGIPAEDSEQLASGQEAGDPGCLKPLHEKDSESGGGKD
Chain of Intercellular adhesion molecule (ICAM-1), Integrin alpha-L/beta-2 (P05362 whole entry): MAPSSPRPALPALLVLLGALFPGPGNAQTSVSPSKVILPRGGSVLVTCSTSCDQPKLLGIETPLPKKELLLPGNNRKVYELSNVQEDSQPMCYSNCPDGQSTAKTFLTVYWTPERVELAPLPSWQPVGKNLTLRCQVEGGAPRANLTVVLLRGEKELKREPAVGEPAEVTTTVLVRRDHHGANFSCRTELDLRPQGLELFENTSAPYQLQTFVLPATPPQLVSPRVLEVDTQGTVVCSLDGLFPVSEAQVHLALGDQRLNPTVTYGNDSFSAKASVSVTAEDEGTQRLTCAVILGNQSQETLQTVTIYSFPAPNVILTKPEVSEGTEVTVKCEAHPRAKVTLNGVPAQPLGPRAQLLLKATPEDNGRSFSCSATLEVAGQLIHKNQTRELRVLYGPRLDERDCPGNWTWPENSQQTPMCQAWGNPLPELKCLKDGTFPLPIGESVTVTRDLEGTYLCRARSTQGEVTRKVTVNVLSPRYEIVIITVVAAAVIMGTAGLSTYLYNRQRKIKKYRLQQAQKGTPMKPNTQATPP
Chain of Intercellular adhesion molecule (ICAM-1), Integrin alpha-L/beta-2 (P05107 whole entry): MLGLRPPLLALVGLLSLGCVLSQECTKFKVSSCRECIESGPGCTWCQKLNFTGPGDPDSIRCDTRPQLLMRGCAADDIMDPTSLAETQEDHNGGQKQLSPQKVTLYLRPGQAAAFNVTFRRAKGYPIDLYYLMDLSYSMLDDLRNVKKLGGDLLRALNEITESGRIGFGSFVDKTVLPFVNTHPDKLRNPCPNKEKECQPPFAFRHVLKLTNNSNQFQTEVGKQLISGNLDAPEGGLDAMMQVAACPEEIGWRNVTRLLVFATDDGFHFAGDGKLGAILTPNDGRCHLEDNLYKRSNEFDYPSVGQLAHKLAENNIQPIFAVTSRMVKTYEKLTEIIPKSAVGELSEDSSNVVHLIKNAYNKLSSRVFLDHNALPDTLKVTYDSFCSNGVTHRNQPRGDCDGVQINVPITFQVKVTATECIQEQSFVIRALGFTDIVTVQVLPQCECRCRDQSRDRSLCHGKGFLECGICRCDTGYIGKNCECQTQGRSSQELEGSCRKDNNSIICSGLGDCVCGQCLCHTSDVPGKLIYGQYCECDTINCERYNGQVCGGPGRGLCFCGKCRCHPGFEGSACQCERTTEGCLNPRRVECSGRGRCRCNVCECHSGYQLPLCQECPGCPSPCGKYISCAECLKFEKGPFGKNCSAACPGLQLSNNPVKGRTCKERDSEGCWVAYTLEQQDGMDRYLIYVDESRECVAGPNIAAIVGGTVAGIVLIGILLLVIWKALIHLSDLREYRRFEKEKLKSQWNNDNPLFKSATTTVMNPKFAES

SMILES	IC50 [1] [µg/mL]	selectivity ratio [2]	IC50 [3] [µg/mL]	selectivity ratio [4]	IC50 [7] [µg/mL]	IC50 [8, 21] [µg/mL]	IC50 [9] [µg/mL]	IC50 [10] [µg/mL]	IC50 [11] [µg/mL]	MIC [11] [µg/mL]	IC50 [12, 22] [µg/mL]	MIC [16] [µg/mL]	IC50 [20] [µg/mL]	IC50 [13]	MIC [13]	IC50 [14]	MIC [14]	also measured
C[C@@H]1CC[C@H]2[C@@H](C)C(=O)O[C@@H]3O[C@@]4(C)CC[C@@H]1[C@]32OO4 [ARTEMISININ]	0.0044 (≈ 0.0156 µM)	> 1080	0.005 (≈ 0.0177 µM)	> 952	–	–	–	–	–	–	–	–	–	–	–	–	–	IC50 [5]: 0.0005 µg/mL (≈ 0.00177 µM); IC50 [6]: 0.0018 µg/mL (≈ 0.00638 µM)
O=C1c2ccccc2-c2nccc3ccnc1c23 [SAMPANGINE]	0.068 (≈ 0.293 µM)	> 70	0.42 (≈ 1.81 µM)	> 11	0.37 (≈ 1.59 µM)	5.3 (≈ 22.8 µM)	6.4 (≈ 27.6 µM)	4.1 (≈ 17.7 µM)	0.15 (≈ 0.646 µM)	0.39 (≈ 1.68 µM)	0.15 (≈ 0.646 µM)	< 0.15	2 (≈ 8.61 µM)	–	–	–	–	MIC ([12]; Cryptococcus neoformans, ATCC 90113, 48 h): 0.78 µg/mL (≈ 3.36 µM); IC50 ([13]; Staphylococcus aureus, ATCC 6535, 48 h, read-out: IC50): 5.5 µg/mL (≈ 23.7 µM); MIC ([14]; Staphylococcus aureus, ATCC 33591, 48 h): 12.5 µg/mL (≈ 53.8 µM); IC50 ([14]; Staphylococcus aureus, ATCC 33591, 48 h, read-out: IC50): 9 µg/mL (≈ 38.8 µM); MIC [15]: 1.56 µg/mL (≈ 6.72 µM); Ratio [17]: >13.3; IC50 [18]: > 43.1 µM; Ratio IC50 [19]: <0.2
COc1ccc2c(OC)c3c4c(ccnc4c2c1)C(=O)C(=O)N3C [HADRANTHINE A]	0.12 (≈ 0.372 µM)	> 40	0.12 (≈ 0.372 µM)	> 40	> 10	–	> 10	> 10	4.5 (≈ 14 µM)	20 (≈ 62.1 µM)	–	–	–	Not Active	inactive	Not Active	inactive	IC50 ([8]; kb): Not Active; IC50 [12]: Not Active; MIC [12]: inactive
COc1c2c3c(ccnc3c3ccccc13)C(=O)C(=O)N2C	0.28 (≈ 0.958 µM)	> 17	0.55 (≈ 1.88 µM)	> 8.7	2 (≈ 6.84 µM)	> 10	> 10	5 (≈ 17.1 µM)	9 (≈ 30.8 µM)	50 (≈ 171 µM)	50 (≈ 171 µM)	–	–	Not Active	inactive	Not Active	inactive	–
COc1c2c3c(ccnc3c3ccccc13)C(=O)C(=O)N2 [HADRANTHINE B]	–	–	–	–	3 (≈ 10.8 µM)	6.4 (≈ 23 µM)	6.6 (≈ 23.7 µM)	3.6 (≈ 12.9 µM)	–	–	–	4.2 (≈ 15.1 µM)	> 12.5	–	–	–	–	Ratio IC50 [17]: 3
